According to ChEMBL document CHEMBL4350955, “Novel Chemical Series of 5-Lipoxygenase-Activating Protein Inhibitors for Treatment of Coronary Artery Disease” (J Med Chem, 2019):
Converted amounts (≈) assume the structure as drawn.

Assays:
[1] = Distribution coefficient between octanol and sodium phosphate buffer, logD of the compound in pH 7.4 buffer by LC-MS/MS-based shake flask method
[2] = molecular target: T1, Arachidonate 5-lipoxygenase-activating protein (Homo sapiens, UniProt P20292); experiment: Inhibition of [3H]MK0591 binding to human FLAP expressed in […] cell membranes measured after 60 to 80 mins by scintillation counting method
T1 sequence (P20292 whole entry): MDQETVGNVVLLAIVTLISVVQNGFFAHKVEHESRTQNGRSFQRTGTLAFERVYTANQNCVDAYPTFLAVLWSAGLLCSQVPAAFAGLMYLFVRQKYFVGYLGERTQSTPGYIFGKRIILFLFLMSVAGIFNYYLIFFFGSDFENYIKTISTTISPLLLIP

[3] = molecular target: T2, Arachidonate 5-lipoxygenase-activating protein (Homo sapiens) (UniProt P20292); experiment: (§1) Inhibition of FLAP in human whole blood assessed as reduction in calcium ionophore-stimulated LTB4 production preincubated for 30 mins followed by calcium ionophore stimulation and measured after 20 mins by EIA; assay type: tissue-based
T2 sequence (whole entry): T1 sequence (P20292 whole entry)

[4] = molecular target: T1, Arachidonate 5-lipoxygenase-activating protein; experiment: as §1; assay type: tissue-based
[5] = Genotoxicity in Salmonella typhimurium by Ames test; assay type: toxicity; settings: salmonella enterica subsp. enterica serovar typhimurium
Outline: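 Two-strain Salmonella Ames test, with and without metabolic activation by rat liver S9 fraction; applied to amino pyrazole building blocks present in the series.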

Homo sapiens = experiment: Suppression of calcium ionophore-stimulated LTB4 production in CAD patient whole blood at 100 mg administered daily during phase 2 study for 12 weeks by ELISA relative to baseline; assay type: functional
hERG (KCNH2) = hERG (KCNH2) (Homo sapiens, UniProt Q12809); experiment: Inhibition of human ERG at 10 uM high-throughput electrophysiology assay relative to control
[6] = molecular target: T2, Arachidonate 5-lipoxygenase-activating protein (Homo sapiens); experiment: (§2) Inhibition of FLAP in human whole blood assessed as reduction in calcium ionophore-stimulated LTB4 production preincubated for 4 hrs followed by calcium ionophore stimulation and measured after 20 mins by EIA; assay type: tissue-based
[7] = molecular target: T1, Arachidonate 5-lipoxygenase-activating protein; experiment: as §2; assay type: tissue-based
Cytochrome P450 1A2 = Cytochrome P450 1A2 (Homo sapiens, UniProt P05177); experiment: Inhibition of recombinant human CYP1A2 assessed as maximum reduction in metabolite formation using coumarin based substrate by fluorescence assay; assay type: ADME
[8] = Apparent permeability across apical to basolateral side in human Caco2 cells; settings: Caco-2
physchem = settings: phosphate buffer, pH 7.4
[9] = Intrinsic clearance in cryopreserved human hepatocytes assessed as per million cells at 1 uM measured up to 60 mins by LC-MS/MS analysis; assay type: ADME, cell-based, Hepatocyte; settings: read-out: CLH
Cytochrome P450 3A4 = Cytochrome P450 3A4 (Homo sapiens, UniProt P08684); experiment: Inhibition of recombinant human CYP3A4 expressed in Escherichia coli assessed as maximum reduction in metabolite formation using coumarin based substrate by fluorescence assay
[10] = Metabolic stability in human hepatocytes assessed as parent compound remaining; assay type: ADME, cell-based, Hepatocyte

Sequence of hERG (KCNH2) (Q12809 whole entry): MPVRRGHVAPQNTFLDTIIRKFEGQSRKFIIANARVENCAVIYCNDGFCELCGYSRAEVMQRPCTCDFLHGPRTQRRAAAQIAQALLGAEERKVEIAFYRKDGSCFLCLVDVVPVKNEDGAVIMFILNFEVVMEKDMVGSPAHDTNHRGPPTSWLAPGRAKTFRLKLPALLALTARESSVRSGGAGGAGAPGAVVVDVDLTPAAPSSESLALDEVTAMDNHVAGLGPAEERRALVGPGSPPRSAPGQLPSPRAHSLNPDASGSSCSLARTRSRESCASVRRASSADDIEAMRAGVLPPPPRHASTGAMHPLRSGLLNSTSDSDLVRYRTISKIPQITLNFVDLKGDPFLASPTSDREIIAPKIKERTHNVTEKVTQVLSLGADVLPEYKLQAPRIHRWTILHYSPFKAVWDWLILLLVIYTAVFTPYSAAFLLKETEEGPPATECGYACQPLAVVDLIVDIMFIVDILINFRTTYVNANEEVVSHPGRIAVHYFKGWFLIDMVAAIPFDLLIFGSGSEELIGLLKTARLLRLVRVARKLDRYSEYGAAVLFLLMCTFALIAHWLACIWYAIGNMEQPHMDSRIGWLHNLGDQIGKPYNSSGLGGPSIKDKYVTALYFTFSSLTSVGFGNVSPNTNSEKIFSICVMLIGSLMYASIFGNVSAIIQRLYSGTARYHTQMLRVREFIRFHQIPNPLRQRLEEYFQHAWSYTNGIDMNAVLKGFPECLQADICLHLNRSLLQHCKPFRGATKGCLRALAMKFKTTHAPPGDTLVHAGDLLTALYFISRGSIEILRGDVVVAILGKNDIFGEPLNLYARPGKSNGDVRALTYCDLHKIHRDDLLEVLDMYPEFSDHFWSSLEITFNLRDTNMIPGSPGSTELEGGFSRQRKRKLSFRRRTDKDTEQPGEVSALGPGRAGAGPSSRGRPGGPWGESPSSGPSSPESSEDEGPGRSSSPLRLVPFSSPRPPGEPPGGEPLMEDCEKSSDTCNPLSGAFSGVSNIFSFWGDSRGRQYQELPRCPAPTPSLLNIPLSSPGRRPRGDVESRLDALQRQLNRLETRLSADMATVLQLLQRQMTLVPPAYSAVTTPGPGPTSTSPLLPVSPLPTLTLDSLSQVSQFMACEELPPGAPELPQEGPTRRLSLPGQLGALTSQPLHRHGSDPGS
Sequence of Cytochrome P450 3A4 (P08684 whole entry): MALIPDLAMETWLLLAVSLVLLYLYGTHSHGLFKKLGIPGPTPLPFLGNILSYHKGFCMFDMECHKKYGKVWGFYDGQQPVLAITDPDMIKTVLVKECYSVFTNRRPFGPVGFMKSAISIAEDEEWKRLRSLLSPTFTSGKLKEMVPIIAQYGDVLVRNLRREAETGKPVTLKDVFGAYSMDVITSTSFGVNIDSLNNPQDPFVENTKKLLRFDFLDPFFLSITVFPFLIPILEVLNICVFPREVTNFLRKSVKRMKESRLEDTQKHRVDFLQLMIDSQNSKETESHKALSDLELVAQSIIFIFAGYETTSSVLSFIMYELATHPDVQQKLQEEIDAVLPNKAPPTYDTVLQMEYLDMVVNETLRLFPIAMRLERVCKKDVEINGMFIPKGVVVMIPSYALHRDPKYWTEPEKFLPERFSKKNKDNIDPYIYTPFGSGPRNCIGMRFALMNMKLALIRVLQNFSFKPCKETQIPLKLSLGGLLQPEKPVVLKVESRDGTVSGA
Sequence of Cytochrome P450 1A2 (P05177 whole entry): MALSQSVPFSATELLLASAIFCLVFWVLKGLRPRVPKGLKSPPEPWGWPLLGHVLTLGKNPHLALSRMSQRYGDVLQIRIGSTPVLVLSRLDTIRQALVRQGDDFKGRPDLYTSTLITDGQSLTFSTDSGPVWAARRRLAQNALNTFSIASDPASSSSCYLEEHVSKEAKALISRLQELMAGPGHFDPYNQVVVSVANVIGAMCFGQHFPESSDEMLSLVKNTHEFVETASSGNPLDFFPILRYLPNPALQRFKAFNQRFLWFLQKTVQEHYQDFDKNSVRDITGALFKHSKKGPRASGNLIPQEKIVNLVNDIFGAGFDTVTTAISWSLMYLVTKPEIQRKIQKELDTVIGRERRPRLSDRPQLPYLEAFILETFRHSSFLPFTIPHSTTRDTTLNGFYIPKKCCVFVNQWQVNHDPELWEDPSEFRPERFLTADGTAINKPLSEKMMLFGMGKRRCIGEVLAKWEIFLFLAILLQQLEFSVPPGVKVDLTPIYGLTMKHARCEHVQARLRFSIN

Row | logD [1] | IC50 [2] | fpIC50 [3] | IC50 [4] | fpIC50 [6] | IC50 [7] | IC50 (Cytochrome P450 1A2) | Papp A→B [8] | solubility at 24 h (physchem) | hepatocyte CLint at 1 µM [9] | IC50 (Cytochrome P450 3A4) | Stability [10] | SMILES | Activity [5] | inhibition (INH) (Homo sapiens) | inhibition at 10 µM (hERG (KCNH2))
1 | 3.5 | 0.01 µM | 8.5 | 0.0631 µM |  |  |  |  |  |  |  |  | Cc1cc(-c2ccc(C(=O)[C@@H]3CCCC[C@H]3C(=O)Nc3cn(C)nc3C(F)F)cc2)n[nH]1 | Toxic |  | 
2 |  |  |  |  |  |  |  |  |  |  |  |  | C[C@H](C#Cc1ccc(Cc2ccc(F)cc2)s1)N(O)C(N)=O [ATRELEUTON] |  | 80% | 
3 | 3.2 | 0.0158 µM |  |  | 8.3 | 0.1 µM | 10 µM | 3 ×10⁻⁶ cm/s | 111 µM (≈ 54.5 µg/mL) | 4 µL/min/1e6 cells |  |  | CC(C)(O)CNC(=O)c1cnc(NC(=O)[C@@H]2CCCC[C@H]2C(=O)c2ccc(-c3cc[nH]n3)cc2)cn1 (racemic) |  |  | 22%
4 | 3.5 | 0.0398 µM |  |  | 8.5 | 0.126 µM |  | 23 ×10⁻⁶ cm/s | 12 µM (≈ 5.51 µg/mL) | 16 µL/min/1e6 cells | 3.16 µM | 69% | Cc1cc(-c2ccc3c([C@@H]4C[C@H]5C[C@H]5C[C@H]4C(=O)Nc4cn(C)nc4C(N)=O)noc3c2)n[nH]1 |  |  | 12%
